Measurements published in ChEMBL document CHEMBL1124437, “Analogues of cisplatin derived from diaminodideoxytetritols. Synthesis and activity against the ADJ/PC6 plasmacytoma in mice” (J Med Chem, 1989).

How the values were obtained:
[1] = Therapeutic index is the ratio of LD50 to ED90
Summary of the method: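 In female Balb-C mice bearing subcutaneous ADJ/PC6 tumor, dosed ip or po at 5, 25, 125 and 625 mg per kg (six animals per dose). Therapeutic index is the 50% lethal dose divided by the dose causing 90% tumor regression (LD50/ED90).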

[2] = tested on: Mus musculus; assay: Antitumor activity against ADJ/PC6 tumor subcutaneously implanted into female intraperitoneal compound administration; assay type: functional, organism-based
Summary of the method: (§1)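 ADJ/PC6 plasmacytoma implanted subcutaneously in female Balb-C mice, with compound given by intraperitoneal injection. Four dose levels were tested (5, 25, 125 and 625 mg per kg), six mice per dose. LD50 is the 50% lethal dose, ED90 is the dose giving 90% tumor regression, and therapeutic index = LD50/ED90.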

[3] = tested on: Mus musculus; assay: Compound was screened for antitumor activity against ADJ/PC6 tumor subcutaneously implanted into female intraperitoneal compound administration; assay type: functional, organism-based; summary of the method: as §1

Row | Substance | TI [1] | also measured
1 | CISPLATIN [listing 1 of 2 here] | 8.1 | 
2 | CISPLATIN [listing 2 of 2 here] |  | LD50 [2]: 13 mg/kg
3 | cis-dichloro(cis-5,6-diamino-1,3-dioxepane)platinum (II) [listing 1 of 2 here] | 4.1 | 
4 | cis-dichloro(cis-5,6-diamino-1,3-dioxepane)platinum (II) [listing 2 of 2 here] |  | LD50 [3]: 41.5 mg/kg
